From ChEMBL document CHEMBL1148220, “Antineoplastic agents. 529. Isolation and structure of nootkastatins 1 and 2 from the Alaskan yellow cedar Chamaecyparis nootkatensis” (2004)
≈ marks a conversion by molar mass, not a printed value. Calls of active or inactive are those of the source. The calls are words filed in the database; no cut-off is given here.

Legend:
Micrococcus luteus [1] = assay: Antimicrobial activity against Micrococcus luteus Presque Isle 456 after 24 hrs by broth microdilution assay; assay type: functional
Outline: (§1)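 Bacterial MICs were determined by NCCLS broth microdilution. Compounds were dissolved in a small volume of sterile DMSO and diluted in the appropriate medium just before testing. MIC was the lowest concentration giving no visible growth (optically clear). Assays were repeated on separate days.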

Staphylococcus aureus [2] = assay: Antimicrobial activity against Staphylococcus aureus ATCC 29213 after 24 hrs by broth microdilution assay in presence of 25% human serum; assay type: functional; conditions: ATCC 29213, 24 h
Outline: (§2)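 Bacteria were tested by NCCLS broth microdilution in medium containing 25% heat-inactivated, filter-sterilized normal human serum. Compounds were dissolved in sterile DMSO and diluted in medium immediately before use. MIC was the lowest concentration with no visible growth (optically clear). Assays were repeated on separate days.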

BXPC-3 = assay: Cytotoxicity against human BxPC3 cells after 48 hrs by SRB assay; assay type: functional; conditions: BXPC-3, 48 h
Streptococcus pyogenes [3] = assay: Antimicrobial activity against penicillin-resistant Streptococcus pyogenes after 24 hrs by broth microdilution assay in presence of 25% human serum; assay type: functional
Outline: (§3)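 Bacterial NCCLS broth microdilution run in medium with 25% heat-inactivated, filter-sterilized normal human serum. Compounds were taken up in sterile DMSO and diluted in medium immediately before use. MIC was the lowest concentration with no visible growth (optically clear). Assays were repeated on separate days.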

Neisseria gonorrhoeae [4] = assay: Antimicrobial activity against Neisseria gonorrhoeae ATCC 49226 at 64 ug/mL after 24 hrs by broth microdilution assay; assay type: functional; conditions: ATCC 49226, 24 h
Rhodococcus sp. [5] = assay: Antimicrobial activity against Rhodococcus sp. after 24 hrs by broth microdilution assay; assay type: functional; conditions: Rhodococcus sp. (in: high G+C Gram-positive bacteria); outline: as §1
Candida albicans [6] = assay: Antimicrobial activity against Candida albicans ATCC 90028 after 48 hrs by broth microdilution assay in presence of 25% human serum; assay type: functional; conditions: ATCC 90028, 48 h
Outline: (§4)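 For yeasts, NCCLS broth microdilution was run in medium supplemented with 25% heat-inactivated, filter-sterilized normal human serum. Compounds were reconstituted in sterile DMSO and diluted in medium just before the assay. MIC was the lowest concentration giving optically clear wells.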

Enterobacter cloacae [7] = assay: Antimicrobial activity against Enterobacter cloacae ATCC 13047 at 64 ug/mL after 24 hrs by broth microdilution assay; assay type: functional, organism-based
Neisseria gonorrhoeae [8] = assay: Antimicrobial activity against Neisseria gonorrhoeae ATCC 49226 after 24 hrs by broth microdilution assay in presence of 25% human serum; assay type: functional; conditions: ATCC 49226, 24 h; outline: as §2
Escherichia coli [9] = assay: Antimicrobial activity against Escherichia coli ATCC 25922 after 24 hrs by broth microdilution assay in presence of 25% human serum; assay type: functional; conditions: ATCC 25922, 24 h; outline: as §2
Staphylococcus aureus [10] = assay: Antimicrobial activity against methicillin-resistant Staphylococcus aureus after 24 hrs by broth microdilution assay in presence of 25% human serum; assay type: functional; outline: as §3
KM-20L2 = assay: Cytotoxicity against human KM20L2 cells after 48 hrs by SRB assay; assay type: functional; conditions: KM-20L2, 48 h
NCI-H460 = assay: Cytotoxicity against human NCI-H460 cells after 48 hrs by SRB assay; assay type: functional; conditions: NCI-H460, 48 h
Streptococcus pneumoniae [11] = assay: Antimicrobial activity against Streptococcus pneumoniae ATCC 6303 after 24 hrs by broth microdilution assay in presence of 25% human serum; assay type: functional; conditions: ATCC 6303, 24 h; outline: as §2
Nakaseomyces glabratus [12] = assay: Antimicrobial activity against Candida glabrata at 64 ug/mL after 48 hrs by broth microdilution assay; assay type: functional, organism-based
[13] = system: Stenotrophomonas maltophilia; assay: Antimicrobial activity against Stenotrophomonas maltophilia ATCC 13637 at 64 ug/mL after 24 hrs by broth microdilution assay; assay type: functional, organism-based
Cryptococcus neoformans [14] = assay: Antimicrobial activity against fluconazole-resistant Cryptococcus neoformans after 48 hrs by broth microdilution assay; assay type: functional
Outline: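 Yeast broth microdilution following NCCLS. Compounds were dissolved in sterile DMSO and diluted in medium immediately before testing. MIC was the lowest concentration leaving the well optically clear, with no visible growth.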

Staphylococcus aureus [15] = assay: Antimicrobial activity against methicillin-resistant Staphylococcus aureus after 24 hrs by broth microdilution assay; assay type: functional
Outline: (§5)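 NCCLS broth microdilution for bacteria. Compounds were dissolved in a small volume of sterile DMSO and diluted in medium just before testing. MIC was the lowest concentration giving no visible growth (optically clear). Assays were repeated on separate days.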

Streptococcus pneumoniae [16] = assay: Antimicrobial activity against Streptococcus pneumoniae ATCC 6303 after 24 hrs by broth microdilution assay; assay type: functional; conditions: ATCC 6303, 24 h; outline: as §1
Cryptococcus neoformans [17] = assay: Antimicrobial activity against Cryptococcus neoformans ATCC 90122 after 24 hrs by broth microdilution assay in presence of 25% human serum; assay type: functional; conditions: ATCC 90112, 24 h, in the assay text read “ATCC 90112” for “ATCC 90122”; outline: as §4
Rhodococcus sp. [18] = assay: Antimicrobial activity against Rhodococcus sp. after 24 hrs by broth microdilution assay in presence of 25% human serum; assay type: functional; conditions: Rhodococcus sp. (in: high G+C Gram-positive bacteria); outline: as §2
P388 = assay: Cytotoxicity against mouse P388 cells; assay type: functional; conditions: read-out: ED50 (the source's name)
MCF7 = assay: Cytotoxicity against human MCF7 cells after 48 hrs by SRB assay; assay type: functional; conditions: MCF7, 48 h
[19] = system: Staphylococcus epidermidis; assay: Antimicrobial activity against Staphylococcus epidermidis ATCC 49461 after 24 hrs by broth microdilution assay in presence of 25% human serum; assay type: functional; conditions: ATCC 49461, 24 h; outline: as §2
Cryptococcus neoformans [20] = assay: Antimicrobial activity against fluconazole-resistant Cryptococcus neoformans after 48 hrs by broth microdilution assay in presence of 25% human serum; assay type: functional
Streptococcus pneumoniae [21] = assay: Antimicrobial activity against penicillin-resistant Streptococcus pneumoniae after 24 hrs by broth microdilution assay in presence of 25% human serum; assay type: functional; outline: as §3
[22] = system: Staphylococcus epidermidis; assay: Antimicrobial activity against Staphylococcus epidermidis ATCC 49461 after 24 hrs by broth microdilution assay; assay type: functional; conditions: ATCC 49461, 24 h; outline: as §1
Enterobacter cloacae [23] = assay: Antimicrobial activity against Enterobacter cloacae ATCC 13047 after 24 hrs by broth microdilution assay in presence of 25% human serum; assay type: functional; conditions: ATCC 13047, 24 h; outline: as §2
Cryptococcus neoformans [24] = assay: Antimicrobial activity against Cryptococcus neoformans ATCC 90122 after 24 hrs by broth microdilution assay; assay type: functional; conditions: ATCC 90112, 24 h, in the assay text read “ATCC 90112” for “ATCC 90122”
Outline: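 Yeasts were tested by NCCLS broth microdilution. Compounds were dissolved in a small volume of sterile DMSO and diluted in the appropriate medium immediately before testing. MIC was the lowest concentration inhibiting all visible growth (optically clear). Assays were repeated on separate days.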

SF-268 = assay: Cytotoxicity against human SF268 cells after 48 hrs by SRB assay; assay type: functional; conditions: SF-268, 48 h
DU-145 = assay: Cytotoxicity against human DU145 cells after 48 hrs by SRB assay; assay type: functional; conditions: DU-145, 48 h
Streptococcus pneumoniae [25] = assay: Antimicrobial activity against penicillin-resistant Streptococcus pneumoniae after 24 hrs by broth microdilution assay; assay type: functional; outline: as §5
Streptococcus pyogenes [26] = assay: Antimicrobial activity against penicillin-resistant Streptococcus pyogenes after 24 hrs by broth microdilution assay; assay type: functional; outline: as §5
Candida albicans [27] = assay: Antimicrobial activity against Candida albicans ATCC 90028 at 64 ug/mL after 48 hrs by broth microdilution assay; assay type: functional, organism-based
Escherichia coli [28] = assay: Antimicrobial activity against Escherichia coli ATCC 25922 at 64 ug/mL after 24 hrs by broth microdilution assay; assay type: functional, organism-based
Enterococcus faecium [29] = assay: Antimicrobial activity against vancomycin-resistant Enterococcus faecium after 24 hrs by broth microdilution assay in presence of 25% human serum; assay type: functional; outline: as §3
Micrococcus luteus [30] = assay: Antimicrobial activity against Micrococcus luteus Presque Isle 456 after 24 hrs by broth microdilution assay in presence of 25% human serum; assay type: functional; outline: as §2
[31] = system: Stenotrophomonas maltophilia; assay: Antimicrobial activity against Stenotrophomonas maltophilia ATCC 13637 after 24 hrs by broth microdilution assay in presence of 25% human serum; assay type: functional; conditions: ATCC 13637, 24 h; outline: as §2
Enterococcus faecalis [32] = assay: Antimicrobial activity against Enterococcus faecalis ATCC 29212 after 24 hrs by broth microdilution assay; assay type: functional; conditions: ATCC 29212, 24 h; outline: as §1
Nakaseomyces glabratus [33] = assay: Antimicrobial activity against Candida glabrata after 48 hrs by broth microdilution assay in presence of 25% human serum; assay type: functional; outline: as §4
Staphylococcus aureus [34] = assay: Antimicrobial activity against Staphylococcus aureus ATCC 29213 after 24 hrs by broth microdilution assay; assay type: functional; conditions: ATCC 29213, 24 h; outline: as §1
Enterococcus faecalis [35] = assay: Antimicrobial activity against Enterococcus faecalis ATCC 29212 after 24 hrs by broth microdilution assay in presence of 25% human serum; assay type: functional; conditions: ATCC 29212, 24 h; outline: as §2
Enterococcus faecium [36] = assay: Antimicrobial activity against vancomycin-resistant Enterococcus faecium after 24 hrs by broth microdilution assay; assay type: functional; outline: as §5

CO[C@@H]1C[C@H]2C(C)(C)CCC[C@]2(C)c2ccc(O)c(C(C)C)c21 gave an MIC (Micrococcus luteus [1]) of 2 µg/mL (≈ 6.32 µM), an MIC (Staphylococcus aureus [2]) greater than 64 µg/mL and a GI50 (BXPC-3) of 1.5 µg/mL (≈ 4.74 µM). The MIC (Streptococcus pyogenes [3]) was greater than 64 µg/mL, the MIC (Neisseria gonorrhoeae [4]) was 4 µg/mL (≈ 12.6 µM) and the MBC (Rhodococcus sp. [5]) was 8 µg/mL (≈ 25.3 µM). For the same compound, the MIC (Rhodococcus sp. [5]) was 2 µg/mL (≈ 6.32 µM), the MIC (Candida albicans [6]) was greater than 64 µg/mL and the Activity (Enterobacter cloacae [7]) was “inactive”. It also gave an MIC (Neisseria gonorrhoeae [8]) greater than 64 µg/mL, an MIC (Escherichia coli [9]) greater than 64 µg/mL and an MIC (Staphylococcus aureus [10]) greater than 64 µg/mL. For the same compound, the GI50 (KM-20L2) was 1.6 µg/mL (≈ 5.06 µM), the GI50 (NCI-H460) was 1.8 µg/mL (≈ 5.69 µM) and the MIC (Streptococcus pneumoniae [11]) was greater than 64 µg/mL. For the same compound, the Activity (Nakaseomyces glabratus [12]) was “inactive”, the Activity [13] was “inactive” and the MFC (Cryptococcus neoformans [14]) was 4 µg/mL (≈ 12.6 µM). The MIC (Cryptococcus neoformans [14]) was 4 µg/mL (≈ 12.6 µM), the MBC (Staphylococcus aureus [15]) was 8 µg/mL (≈ 25.3 µM) and the MIC (Staphylococcus aureus [15]) was 4 µg/mL (≈ 12.6 µM). It also gave an MIC (Streptococcus pneumoniae [16]) of 8 µg/mL (≈ 25.3 µM), an MIC (Cryptococcus neoformans [17]) greater than 64 µg/mL and an MIC (Rhodococcus sp. [18]) greater than 64 µg/mL. It also gave an EC50 (P388) greater than 10 µg/mL, a GI50 (MCF7) of 1.5 µg/mL (≈ 4.74 µM) and an MIC [19] greater than 64 µg/mL. It also gave an MIC (Cryptococcus neoformans [20]) greater than 64 µg/mL, an MIC (Streptococcus pneumoniae [21]) greater than 64 µg/mL and an MBC [22] of 16 µg/mL (≈ 50.6 µM). It also gave an MIC [22] of 2 µg/mL (≈ 6.32 µM), an MIC (Enterobacter cloacae [23]) greater than 64 µg/mL and an MIC (Cryptococcus neoformans [24]) of 8 µg/mL (≈ 25.3 µM). It also gave a GI50 (SF-268) of 1.9 µg/mL (≈ 6 µM), a GI50 (DU-145) of 1.7 µg/mL (≈ 5.37 µM) and an MBC (Streptococcus pneumoniae [25]) of 16 µg/mL (≈ 50.6 µM). The MIC (Streptococcus pneumoniae [25]) was 16 µg/mL (≈ 50.6 µM), the MBC (Streptococcus pyogenes [26]) was 32 µg/mL (≈ 101 µM) and the MIC (Streptococcus pyogenes [26]) was 16 µg/mL (≈ 50.6 µM). For the same compound, the Activity (Candida albicans [27]) was “inactive”, the Activity (Escherichia coli [28]) was “inactive” and the MIC (Enterococcus faecium [29]) was greater than 64 µg/mL. For the same compound, the MIC (Micrococcus luteus [30]) was greater than 64 µg/mL, the MIC [31] was greater than 64 µg/mL and the MIC (Enterococcus faecalis [32]) was 4 µg/mL (≈ 12.6 µM). The MIC (Nakaseomyces glabratus [33]) was greater than 64 µg/mL, the MIC (Staphylococcus aureus [34]) was 4 µg/mL (≈ 12.6 µM) and the MIC (Enterococcus faecalis [35]) was greater than 64 µg/mL. The MBC (Enterococcus faecium [36]) was 4 µg/mL (≈ 12.6 µM) and the MIC (Enterococcus faecium [36]) was 4 µg/mL (≈ 12.6 µM).
